Test results: ChEMBL document CHEMBL4480459, “Acylated Lignans Isolated from Brachanthemum gobicum and Their Trypanocidal Activity” (J Nat Prod, 2019)

Tested on: Trypanosoma congolense
Test: Trypanocidal activity against bloodstream form of Trypanosoma congolense IL3000 after 72 hrs by CellTiter-Glo reagent-based luminescence assay
Assay type: functional, organism-based
Conditions: IL3000, 72 h
In short: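 BSF parasites maintained daily in HMI-9 medium. Compounds serially diluted 5-fold in HMI-9 from 25 μg/mL to 1.6 ng/mL and incubated with trypanosomes for 72 h. Viability read by luminescence after CellTiter-Glo addition; IC50 calculated from the dilution series. Pentamidine as positive control.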

`COc1cc([C@@H](O)[C@H](O)COC(=O)CC(C)C)ccc1O` and `COc1cc([C@@H](OC)[C@H](O)COC(=O)CC(C)C)ccc1O` cannot be ordered by IC50: > 25 µM for the first, > 25 µM for the second.

Going from `COc1cc([C@@H]2Oc3c(OC)cc(/C=C/C=O)cc3[C@H]2COC(=O)CC(C)C)ccc1O` to `COc1cc([C@@H]2Oc3c(OC)cc(C=O)cc3[C@H]2COC(=O)CC(C)C)ccc1O`, the IC50 rises from 2.4 µM to 19.9 µM (8.3-fold). The first is the more potent here.

Compared with `COc1cc([C@@H]2Oc3c(OC)cc(/C=C/COC(C)=O)cc3[C@H]2COC(C)=O)ccc1O`, `COc1cc([C@@H]2Oc3c(OC)cc(/C=C/C=O)cc3[C@H]2COC(C)=O)ccc1O` is 2.1-fold lower in IC50: 16.2 µM for the first, 7.6 µM for the second.

`COc1cc(C(=O)[C@H](O)COC(=O)CC(C)C)ccc1O` and `COc1cc(C(=O)[C@@H](COC(=O)CC(C)C)c2cc(C=O)cc(OC)c2O)ccc1O` cannot be ordered by IC50: > 25 µM for the first, > 25 µM for the second.

Compared with `COc1cc([C@@H]2Oc3c(OC)cc(C(=O)O)cc3[C@H]2COC(=O)CC(C)C)ccc1O`, `COc1cc([C@@H]2Oc3c(OC)cc(/C=C/COC(=O)CC(C)C)cc3[C@H]2COC(=O)CC(C)C)ccc1O` is lower in IC50: > 25 µM for the first, 13.4 µM for the second. The second is the more potent here.

Compared with `COc1cc([C@@H](O)[C@@H](COC(=O)CC(C)C)Oc2ccc(/C=C/COC(=O)CC(C)C)cc2OC)ccc1O`, `COc1cc(C(=O)[C@@H](COC(=O)CC(C)C)Oc2ccc(/C=C/COC(=O)CC(C)C)cc2OC)ccc1O` is 1.8-fold lower in IC50: 17.4 µM for the first, 9.6 µM for the second. The second is the more potent here.

`COc1cc(/C=C/C=O)ccc1O` [CONIFERYL ALDEHYDE] and `COc1cc(C=O)ccc1O` [VANILLIN] cannot be ordered by IC50: > 25 µM for the first, > 25 µM for the second.

`COc1cc(/C=C/C(=O)O)ccc1O` [FERULATE] and `COc1cc(/C=C/COC(=O)CC(C)C)ccc1O` cannot be ordered by IC50: > 25 µM for the first, > 25 µM for the second.

For `C=C(C=O)[C@H](COC(=O)CC(C)C)C(c1ccc(O)c(OC)c1)c1ccc(O)c(OC)c1`, the IC50 was 2.8 µM.
